Laboratory results reported in ChEMBL document CHEMBL5365541, “Designing peptide amphiphiles as novel antibacterials and antibiotic adjuvants against gram-negative bacteria” (Bioorg Med Chem, 2023).
≈ marks a conversion by molar mass, not a printed value. Calls of active or inactive are those of the source. No cut-off for these calls is given here.

Tests used:
Acinetobacter baumannii [1] = test: Antibacterial activity against Acinetobacter baumannii incubated for 20 to 24 hrs by broth microdilution method; assay type: functional; conditions: time 20-24 hrs
How it was run: (§1)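 Broth microdilution: colonies suspended directly to 1.5×10^8 CFU/mL (0.5 McFarland), then diluted in Mueller–Hinton broth to ~10^5 CFU/mL final. PA stock 1 mg/mL in water, pH 7, serially diluted in MHB. Plates incubated 20–24 h at 37 °C. MIC = lowest concentration inhibiting growth, read as OD600 with optional 1% TTC staining. Triplicate.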

Escherichia coli [2] = test: Antibacterial activity against Escherichia coli K12 incubated for 20 to 24 hrs by broth microdilution method; assay type: functional; conditions: time 20-24 hrs; how it was run: as §1
Staphylococcus aureus [3] = test: Antibacterial activity against methicillin resistant Staphylococcus aureus JE2 measured over 21 days by broth microdilution method; assay type: functional, organism-based; conditions: time 21.0 day
[4] = Retention time of the compound by RP-HPLC analysis; assay type: physicochemical
How it was run: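 Reverse-phase HPLC, linear gradient 0–100% acetonitrile in water with 0.1% TFA over 20 min; retention time recorded.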

Staphylococcus aureus [5] = test: Antibacterial activity against methicillin-resistant Staphylococcus aureus JE2 incubated for 20 to 24 hrs by broth microdilution method; assay type: functional; conditions: time 20-24 hrs
How it was run: (§2)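 Broth microdilution in MHB: direct colony suspension at 0.5 McFarland diluted to ~10^5 CFU/mL final; peptide stock 1 mg/mL in water at pH 7, serially diluted. Incubated 20-24 h at 37 °C; MIC taken as the lowest concentration inhibiting growth (OD 600 nm, 1% TTC stain); triplicate; vancomycin and gentamicin as positive controls.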

Staphylococcus aureus [6] = test: Antibacterial activity against methicillin-resistant Staphylococcus aureus 13C incubated for 20 to 24 hrs by broth microdilution method; assay type: functional; conditions: time 20-24 hrs; how it was run: as §2
HT-29 [7] = test: Cytotoxicity against human HT-29 cells assessed as inhibition of cell growth incubated for 24 hrs at pH 6.5 by MTT assay; assay type: toxicity, cell-based; conditions: ht-29, pH 6.5, 24 h, time 24 hrs
How it was run: (§3)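 HT-29 cells in McCoy's 5a with 10% FBS were seeded at 15,000 cells/well and grown 24 h at 37 °C, 10% CO2. Medium then changed to pH 7.4 or pH 6.5 (20 mM MOPS, acidified with HCl). Peptide added in 2-fold dilutions, 7.8–500 µg/mL, for 24 h. Wells washed and given fresh pH 7.4 medium. MTT (12 mM, 10 µL) added for 4 h, then SDS-HCl for 4 h; A570 read.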

HT-29 [8] = test: Cytotoxicity against human HT-29 cells assessed as inhibition of cell growth incubated for 24 hrs at pH 7.4 by MTT assay; assay type: toxicity, cell-based; conditions: ht-29, pH 7.4, 24 h, time 24 hrs; how it was run: as §3
[9] = Self assembly property of the compound assessed as zeta potential at 250 ug/mL at pH 7 measured after 2 hrs; assay type: physicochemical; conditions: pH 7, 2 h, dose 250 µg/ml
How it was run: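 Peptide self-assembled at 1 mg/mL, pH 7, annealed 2 h at 80 °C, and aged overnight. Diluted to 250 µg/mL in water; zeta potential measured at 25 °C.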

[10] = Self assembly property of the compound assessed as formation of micelles at 1 mg/ml incubated overnight by transmission electron microscopy; assay type: physicochemical
How it was run: (§4)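 Samples were dissolved at 2 mM in water, pH 7, and left at room temperature overnight. Applied to copper grids for 5 min, blotted, and negatively stained with NanoVan for 30 s. Imaged by TEM at 120 kV.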

Escherichia coli [11] = test: Ratio of MIC for Escherichia coli K12 at pH 5.5 to MIC for Escherichia coli K12 at pH 7.0
Staphylococcus aureus [12] = test: Ratio of MIC for methicillin-resistant Staphylococcus aureus JE2 at pH 5.5 to MIC for methicillin-resistant Staphylococcus aureus JE2 at pH 7.0
Staphylococcus aureus [13] = test: Antibacterial activity against methicillin-resistant Staphylococcus aureus LAC incubated for 20 to 24 hrs by broth microdilution method; assay type: functional; conditions: time 20-24 hrs; how it was run: as §2
Escherichia coli [14] = test: Synergistic antibacterial activity against Escherichia coli K12 assessed as fractional inhibitory concentration index incubated for 20 to 24 hrs in presence of rifampicin by checkerboard broth microdilution assay; assay type: functional; conditions: time 20-24 hrs
How it was run: (§5)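 Checkerboard broth microdilution. E. coli K12 or A. baumannii clinical isolate grown to mid-log (OD ~0.8) and diluted to ~10^5 CFU/mL in MHB. Two-fold dilutions of rifampicin or vancomycin run across the plate against two-fold PA dilutions down it. Incubated 20–24 h at 37 °C, OD read at 470 nm. FICi calculated from the combination MICs.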

Acinetobacter baumannii [15] = test: Synergistic antibacterial activity against Acinetobacter baumannii assessed as fractional inhibitory concentration index incubated for 20 to 24 hrs in presence of rifampicin by checkerboard broth microdilution assay; assay type: functional; conditions: time 20-24 hrs; how it was run: as §5
Cell membrane [16] = test: Induction of inner membrane permeability in Escherichia coli K12 at 4 ug/mL by propidium iodide staining based spectrofluorometry; assay type: subcellular; conditions: dose 4.0 µg/ml
How it was run: (§6)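 E. coli K12 grown in MHB to mid-log, washed twice in PBS, and diluted to 10^6 CFU/mL in 5 mM HEPES + glucose. Cells preincubated with […] at least 15 min at 37 °C. Then treated with agent at 1/8, 1× or 2× MIC, or with PA–vancomycin 1:1. Fluorescence read at ex 535 / em 615 nm. Polymyxin B as positive control; untreated cells as negative control.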

Cell membrane [17] = test: Induction of inner membrane permeability in Escherichia coli K12 at 8 to 16 ug/mL by propidium iodide staining based spectrofluorometry; assay type: subcellular; conditions: dose 8-16 µg/ml; how it was run: as §6
Staphylococcus aureus [18] = test: Induction of morphological changes in methicillin-resistant Staphylococcus aureus JE2 assessed as membrane deformations with protruding bumps at 8 ug/ml incubated for 2 hrs by scanning electron microscopy; assay type: functional, organism-based; conditions: dose 8.0 µg/ml
Staphylococcus aureus [19] = test: Induction of morphological changes in methicillin-resistant Staphylococcus aureus JE2 assessed as membrane deformations with protruding holes at 8 ug/ml incubated for 2 hrs by scanning electron microscopy; assay type: functional, organism-based; conditions: dose 8.0 µg/ml
Staphylococcus aureus [20] = test: Induction of morphological changes in Methicillin-resistant Staphylococcus aureus JE2 assessed as cytoplasmic leakage at 8 ug/ml incubated for 2 hrs by scanning electron microscopy; assay type: functional, organism-based; conditions: dose 8.0 µg/ml
Escherichia coli [21] = test: Induction of morphological changes in Escherichia coli K12 assessed as membrane deformations with protruding bumps at 8 ug/ml incubated for 2 hrs by scanning electron microscopy; assay type: functional, organism-based; conditions: dose 8.0 µg/ml
Escherichia coli [22] = test: Induction of morphological changes in Escherichia coli K12 assessed as membrane deformations with protruding holes at 8 ug/ml incubated for 2 hrs by scanning electron microscopy; assay type: functional, organism-based; conditions: dose 8.0 µg/ml
Escherichia coli [23] = test: Induction of morphological changes in Escherichia coli K12 assessed as cytoplasmic leakage at 8 ug/ml incubated for 2 hrs by scanning electron microscopy; assay type: functional, organism-based; conditions: dose 8.0 µg/ml
HEK293 = test: Cytotoxicity against HEK293 cells assessed as reduction in cell viability at 64 to 256 ug/ml incubated for 24 hrs by XTT assay; assay type: toxicity, cell-based; conditions: human, hek293, 24 h, dose 64-256 µg/ml
How it was run: (§7)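 HEK-293 cells, passages 3–8, seeded at 5×10^4 per well and preincubated 24 h at 37 °C, 5% CO2. Medium replaced with serially diluted PA, final 8–256 µg/mL, for 24 h, in triplicate. XTT reagent (0.5 mg/mL) added for 4 h at 37 °C, then absorbance read at 600 nm.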

[24] = Toxicity in Galleria mellonella assessed as survival at 75 mg/kg measured after 4 days relative to control; assay type: organism-based; conditions: in vivo, time 4 day
How it was run: (§8)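 Acute toxicity in G. mellonella larvae following OECD guidelines: cohorts of five larvae injected starting at 25 mg/kg, retested […] on new larvae if lethality was under 40%, continuing until a toxic dose was found; incubated at 37 °C with mortality recorded daily over 4 days.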

[25] = Toxicity in Galleria mellonella assessed as survival at 125 to 150 mg/kg measured after 4 days relative to control; assay type: organism-based; conditions: in vivo, dose 125-150 mg/kg, time 4 day; how it was run: as §8
Staphylococcus aureus [26] = test: Antibacterial activity against Methicillin-resistant Staphylococcus aureus JE2 infected in Galleria mellonella assessed as survival at 75 mg/kg measured after 4 days relative to control; assay type: functional; conditions: JE2, 96 h, time 4 day
How it was run: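 G. mellonella larvae injected with 10 µL MRSA JE2 at a pre-set infective dose (60-80% lethality within 48 h, not 100% within 24 h) into last left proleg; after 2 h, 10 µL peptide or antibiotic injected into last right proleg; larvae held at 37 °C, mortality recorded daily for 4 days; untreated infected and PBS-only larvae as controls.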

[27] = Self assembly property of the compound assessed as width of micelles at 1 mg/ml incubated overnight by transmission electron microscopy; assay type: physicochemical; how it was run: as §4
Staphylococcus aureus [28] = test: Disruption of preformed biofilm in methicillin-resistant Staphylococcus aureus JE2 at MIC to 4 times MIC; assay type: functional, organism-based
Staphylococcus aureus [29] = test: Inhibition of biofilm formation in methicillin-resistant Staphylococcus aureus JE2 at MIC; assay type: functional, organism-based
Acinetobacter baumannii [30] = test: Synergistic antibacterial activity against Acinetobacter baumannii assessed as potentiation of rifampicin-induced antibacterial activity by measuring fold increase in rifampicin MIC incubated for 20 to 24 hrs by checkerboard broth microdilution assay relative to rifampicin alone; assay type: functional; conditions: time 20-24 hrs; how it was run: as §5
Cell membrane [31] = test: Induction of inner membrane permeability in methicillin-resistant Staphylococcus aureus JE2 assessed as shift in bacterial zeta potential at 40 ug/ml measured after 1 hr; assay type: subcellular; conditions: dose 40.0 µg/ml
How it was run: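 Mid-log MRSA JE2 from MHB (OD ~0.8) washed and resuspended in PBS at 5×10^7 CFU/mL, exposed to peptide at 10 × MIC for 1 h, then zeta potential measured at 25 °C; untreated cells as negative control, daptomycin and polymyxin B as reference drugs.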

Cell membrane [32] = test: Induction of inner membrane permeability in Escherichia coli K12 assessed as shift in bacterial zeta potential at 40 ug/ml measured after 1 hr; assay type: subcellular; conditions: dose 40.0 µg/ml
[33] = Cytotoxicity against HEK293 cells assessed as cell viability up to 64 ug/ml incubated for 24 hrs by XTT assay relative to control; assay type: toxicity, cell-based; conditions: human, up to 64 µg/mL, read-out: Activity; how it was run: as §7

CNC(C)[C@@H]1CC[C@@H](N)[C@@H](O[C@H]2[C@H](O)[C@@H](O[C@H]3OC[C@](C)(O)[C@H](NC)[C@H]3O)[C@H](N)C[C@@H]2N)O1 (stereo not given in full)
MIC (Acinetobacter baumannii [1]): 1 µg/mL (≈ 2.09 µM)
MIC (Escherichia coli [2]): 1 µg/mL (≈ 2.09 µM)
Activity (Staphylococcus aureus [3]): Active

CCCCCCCCCCCCCCCCCCN[C@@H](C)C(=O)N[C@@H](C)C(=O)NC(CN)C(=O)NC(CN)C(=O)NC(CN)C(=O)O (stereo not given in full)
Retention_time [4]: 15.9 min
MIC (Acinetobacter baumannii [1]): 64 µg/mL (≈ 95.4 µM)
MIC (Escherichia coli [2]): 32 µg/mL (≈ 47.7 µM)
MIC (Staphylococcus aureus [5]): 32 µg/mL (≈ 47.7 µM)
MIC (Staphylococcus aureus [6]): 64 µg/mL (≈ 95.4 µM)
Activity (HT-29 [7]): Non-Toxic
Activity (HT-29 [8]): Non-Toxic
Activity [9]: 10.3 mV
Activity [10]: Active
Ratio (Escherichia coli [11]): > 1
Ratio (Staphylococcus aureus [12]): > 1

CCCCCCCCCCCCCCCCN[C@@H](CCCCN)C(=O)N[C@@H](CCCNC(=N)N)C(=O)N[C@@H](CCCCN)C(=O)N[C@@H](CCCNC(=N)N)C(=O)O
Retention_time [4]: 13.8 min
MIC (Acinetobacter baumannii [1]): 8 µg/mL (≈ 9.86 µM)
MIC (Escherichia coli [2]): 4 µg/mL (≈ 4.93 µM)
MIC (Staphylococcus aureus [5]): 4 µg/mL (≈ 4.93 µM)
MIC (Staphylococcus aureus [6]): 8 µg/mL (≈ 9.86 µM)
MIC (Staphylococcus aureus [13]): 8 µg/mL (≈ 9.86 µM)
fractional inhibitory concentration index (FICI) (Escherichia coli [14]): 0.62
fractional inhibitory concentration index (FICI) (Acinetobacter baumannii [15]): 0.75
Activity (Cell membrane [16]): inactive
Activity (Cell membrane [17]): Active
Activity (Staphylococcus aureus [18]): Active
Activity (Staphylococcus aureus [19]): Active
Activity (Staphylococcus aureus [20]): Active
Activity (Escherichia coli [21]): Active
Activity (Escherichia coli [22]): Active
Activity (Escherichia coli [23]): Active
Activity (Staphylococcus aureus [3]): Active
Activity (HEK293): Non-Toxic
survival at 96 h [24]: 100%
survival at 96 h [25]: 80%
survival at 75 mg/kg (Staphylococcus aureus [26]): 60%
Activity [9]: 15 mV
Activity [27]: 7 nm
Activity (Staphylococcus aureus [28]): inactive
inhibition (Staphylococcus aureus [29]): Active
fold change (FC) (Acinetobacter baumannii [30]): 2
Activity (Cell membrane [31]): Active
Activity (Cell membrane [32]): Active
viability at 24 h [33]: 100%
Ratio (Escherichia coli [11]): > 1
Ratio (Staphylococcus aureus [12]): > 1
